From ChEMBL document CHEMBL1126632, “Synthesis and dopamine antagonist activity of 2-thioether derivatives of the ergoline ring system” (J Med Chem, 1993)

Key:
Format in all cases: functional
[1] = tested on: Rattus norvegicus; assay: Conditioned avoidance response in rats after oral administration
Procedure, shortened: (§1)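 Wistar rats (120-130 g) trained in a shuttle box to cross on a 5-s buzzer; failure within 1 s after the buzzer gave a mild shock. Only well-conditioned animals were used, in groups of five, dosed orally 1 h 50 min before testing. After 10-min habituation they were tested for 20 min. Blockade = shocks received as % of stimuli; EDmin reported.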

[2] = tested on: Rattus norvegicus; assay: Compound was tested for the presence of catalepsy (CAT) in rats after oral administration; ip administration
[3] = tested on: Rattus norvegicus; assay: Compound was tested for the Conditioned avoidance response (CAR) in rats after oral administration; ip administration
[4] = tested on: Mus musculus; assay: Tested for the apomorphine climbing behavior in mice after oral administration
Procedure, shortened: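 Female TO mice (20-25 g), groups of eight, dosed orally with compound or vehicle, then habituated 60 min in wire-mesh cylinders. Apomorphine 2.5 mg/kg sc given; from 10 min later, climbing scored 0-4 (paws on cage) at 5-min intervals for 20 min.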

[5] = tested on: Rattus norvegicus; assay: Percent change in serum prolactin in adult male Dawley rats after intraperitoneal administration.
Procedure, shortened: (§2)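 Adult male Sprague-Dawley rats, groups of 10, given compound in 0.5% lactic acid or vehicle ip 2 h before decapitation. Trunk blood clotted at 4 °C and centrifuged. Serum prolactin measured by NIAMDD radioimmunoassay kit against rat prolactin reference NIAMDD-RP-1. Result expressed as % change from controls run in the same experiment. Means compared by Student's test.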

[6] = tested on: Rattus norvegicus; assay: Tested for the presence of catalepsy(CAT) in rats after oral administration
Procedure, shortened: (§3)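 Wistar rats (180-190 g), groups of eight, compound given orally in distilled water or 0.5% carboxymethyl cellulose. Front paws placed on a 1.5 cm rod 7 cm high at 0.5, 1, 1.5, 2, 3, 4 and 5 h; time held recorded up to 20 min and scored 0-5. Maximum score per animal summed (group maximum 40); EDmin = lowest dose exceeding a threshold score.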

[7] = tested on: Rattus norvegicus; assay: Tested for the amphetamine induced stereotyped behavior in rats after oral administration
Procedure, shortened: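 Wistar rats, groups of eight, given d-amphetamine sulfate 10 mg/kg ip 1 h after test compound. Stereotypy scored 1-8 at eight time points up to 4 h, and the group mean taken at each time. EDmin = lowest dose reducing stereotypy by more than 25% versus amphetamine-treated controls.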

[8] = organism: Rattus norvegicus; assay: Compound was tested for the Conditioned avoidance response (CAR) in rats; procedure, shortened: as §1
[9] = tested on: Rattus norvegicus; assay: % change in serum prolactin in adult male Dawley rats after intraperitoneal administration.; procedure, shortened: as §2
[10] = tested on: Rattus norvegicus; assay: Compound was tested for the presence of catalepsy (CAT) in rats after oral administration; procedure, shortened: as §3
[11] = organism: Rattus norvegicus; assay: Compound was tested for the % change in serum prolactin in adult male Dawley rats.(not significant); procedure, shortened: as §2

`C[C@@H]1C[C@@H]2c3cccc4[nH]cc(c34)C[C@H]2N(C)C1` was tested, and the EDmin [1] was >40 mg/kg.

With `CSc1[nH]c2cc(O)cc3c2c1C[C@@H]1[C@@H]3C=C(C)CN1C` the EDmin [2] was 25 mg/kg, the EDmin [3] was 25 mg/kg and the EDmin [4] was 25 mg/kg. It also gave a Change [5] of -50%.

`CSc1[nH]c2cccc3c2c1C[C@@H]1[C@@H]3C[C@@H](C)CN1C` showed an EDmin [6] of 20 mg/kg, an EDmin [4] of 40 mg/kg and an EDmin [7] of 5 mg/kg. The Change [5] was 570% and the EDmin [1] was 5 mg/kg.

With `CCSc1[nH]c2cccc3c2c1C[C@@H]1[C@@H]3C=C(C)CN1C` the EDmin [6] was 40 mg/kg, the EDmin [4] was >100 mg/kg and the Change [5] was 67%. For the same molecule, the EDmin [1] was 25 mg/kg.

With `CSc1[nH]c2cccc3c2c1C[C@@H]1[C@@H]3C=C(CO)CN1C` the EDmin [2] was 12.5 mg/kg, the EDmin [3] was 6 mg/kg and the EDmin [4] was >25 mg/kg. For the same molecule, the Change [5] was 481%.

With `CSc1[nH]c2cccc3c2c1C[C@@H]1[C@@H]3C[C@H](C)CN1C` the EDmin [4] was >25 mg/kg, the Change [5] was 63% and the EDmin [1] was 40 mg/kg.

`CCN1CC(C)=C[C@@H]2c3cccc4[nH]c(SC)c(c34)C[C@H]21` showed an EDmin [4] of 100 mg/kg, a Change [5] of -65% and an EDmin [1] of 25 mg/kg.

For `CC1=C[C@@H]2c3cccc4[nH]c(Sc5ccccc5)c(c34)C[C@H]2N(C)C1`, the EDmin [6] was 10 mg/kg, the EDmin [4] was 25 mg/kg and the EDmin [7] was 20 mg/kg. The Change [5] was 141% and the EDmin [1] was 2.5 mg/kg.

With `CCCSc1[nH]c2cccc3c2c1C[C@@H]1[C@@H]3C[C@@H](C)CN1C` the Change [5] was 76% and the EDmin [1] was >50 mg/kg.

With `CC1=C[C@@H]2c3cccc4[nH]c([S+](C)[O-])c(c34)C[C@H]2N(C)C1` (stereo partly specified) the EDmin [4] was >100 mg/kg, the Change [5] was 98% and the EDmin [1] was >50 mg/kg.

In the case of `CC1=C[C@@H]2c3cccc4[nH]c(SC(C)C)c(c34)C[C@H]2N(C)C1`, the EDmin [8] is reported as 2.5 mg/kg, the EDmin [7] is reported as 10 mg/kg and the Change [5] is reported as 132%. For the same molecule, the EDmin [1] was 10 mg/kg.

For `CCCCCCSc1[nH]c2cccc3c2c1C[C@@H]1[C@@H]3C=C(C)CN1C`, the EDmin [4] was >100 mg/kg, the Change [5] was -4% and the EDmin [1] was 50 mg/kg.

`CC1=C[C@@H]2c3cccc4[nH]c(Sc5ccc(Cl)cc5)c(c34)C[C@H]2N(C)C1` was tested, and the EDmin [4] was >100 mg/kg and the EDmin [1] was 100 mg/kg.

For `CC1=C[C@@H]2c3cccc4[nH]c(S(C)(=O)=O)c(c34)C[C@H]2N(C)C1`, the Change [9] was 30%, the EDmin [4] was >100 mg/kg and the EDmin [1] was >50 mg/kg.

With `CCCN1CC(C)=C[C@@H]2c3cccc4[nH]c(SC)c(c34)C[C@H]21` the EDmin [4] was >50 mg/kg and the Change [5] was -74%.

With `COc1ccc(Sc2[nH]c3cccc4c3c2C[C@@H]2[C@@H]4C=C(C)CN2C)cc1` the Change [9] was 31%, the EDmin [4] was >100 mg/kg and the EDmin [1] was >80 mg/kg.

For `C[C@H]1C[C@@H]2c3cccc4[nH]cc(c34)C[C@H]2N(C)C1`, the EDmin [1] was >50 mg/kg.

For `CCCSc1[nH]c2cccc3c2c1C[C@@H]1[C@@H]3C=C(C)CN1C`, the EDmin [4] was >50 mg/kg.

In the case of `C[C@H]1C[C@@H]2c3cccc4[nH]c(Sc5ccccc5)c(c34)C[C@H]2N(C)C1`, the EDmin [4] is reported as >50 mg/kg, the Change [5] is reported as 15% and the EDmin [1] is reported as >50 mg/kg.

In the case of `CSc1c2c3c(cccc3n1CO)[C@H]1C=C(C)CN(C)[C@@H]1C2`, the EDmin [4] is reported as >100 mg/kg, the Change [5] is reported as 91% and the EDmin [1] is reported as 20 mg/kg. For the same molecule, the EDmin [10] was 80 mg/kg.

For `CSc1[nH]c2cccc3c2c1C[C@H]1NCC(C)=C[C@H]31`, the Change [9] was 24%, the EDmin [4] was 50 mg/kg and the EDmin [1] was >50 mg/kg.

With `CSc1[nH]c2cccc3c2c1C[C@@H]1[C@@H]3C=C(C)CN1C` the EDmin [6] was 10 mg/kg, the EDmin [4] was 50 mg/kg and the EDmin [7] was 5 mg/kg. The Change [5] was 532% and the EDmin [1] was 2.5 mg/kg.

For `CCCN1C[C@H](C)C[C@@H]2c3cccc4[nH]c(SC)c(c34)C[C@H]21`, the EDmin [1] was >50 mg/kg.

`CSc1c2c3c(cccc3n1C)[C@H]1C=C(C)CN(C)[C@@H]1C2` gave a Change [11] of -23%, an EDmin [4] of 100 mg/kg and an EDmin [1] of 100 mg/kg.

`CC1=C[C@@H]2c3cccc4[nH]c(SCc5ccccc5)c(c34)C[C@H]2N(C)C1` was tested, and the EDmin [6] was 80 mg/kg, the Change [9] was -9% and the EDmin [4] was 100 mg/kg. The EDmin [1] was 25 mg/kg.

`C[C@@H]1C[C@@H]2c3cccc4[nH]c(Sc5ccccc5)c(c34)C[C@H]2N(C)C1` was tested, and the EDmin [8] was 10 mg/kg, the EDmin [7] was 20 mg/kg and the Change [5] was 106%. It also gave an EDmin [1] of 20 mg/kg.

With `CN(C)CCCN1c2ccccc2Sc2ccc(Cl)cc21` [CHLORPROMAZINE] the EDmin [1] was 10 mg/kg and the EDmin [10] was 10 mg/kg.

Work on `CN1CCN(C2=Nc3cc(Cl)ccc3Nc3ccccc32)CC1` [CLOZAPINE] yielded an EDmin [4] of 20 mg/kg, an EDmin [7] of 40 mg/kg and a Change [5] of 1.6%. It also gave an EDmin [1] of 30 mg/kg and an EDmin [10] of 80 mg/kg.

`O=C(CCCN1CCC(O)(c2ccc(Cl)cc2)CC1)c1ccc(F)cc1` [HALOPERIDOL] was tested, and the EDmin [4] was 1 mg/kg, the Change [5] was 1413% and the EDmin [1] was 0.5 mg/kg. It also gave an EDmin [10] of 0.5 mg/kg.
